{"source": "paper PMC10499415", "about": "(Clinical and Translational Science, 2023)", "key": {"[1]": {"test": "Phase I hepatic impairment study: safety and tolerability", "assay_type": "in vivo, human", "in_short": "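Adults with chronic, stable hepatic impairment graded by Child-Pugh score (mild 5–6, moderate 7–9, severe 10–15), plus healthy controls matched on age, BMI and sex. All received a single oral 20 mg dose of test compound with ~240 mL water after an overnight fast of ≥10 h. Inpatient from day −1 to day 4, with repeated clinical and laboratory safety evaluations through day 4. AEs were queried by contact ~14 days post-dose.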"}, "[2]": {"details": "for AUC0–24 GMR (90% CI) / AUC0–inf GMR (90% CI) / C max GMR (90% CI): GMR = 100 × (test/reference); for increase in AUC0–inf compared with matched controls / increase in C max compared with matched controls: single oral 20 mg"}, "[3]": {"design": "AUC0–t / AUC0–inf: unit not given beside the values", "details": "cited from earlier work"}, "[4]": {"design": "unit not given beside the values", "details": "subjects who received futibatinib alone; cited from earlier work"}, "[5]": {"tested_on": "cytochrome P450 (CYP450)", "details": "in vitro; cited from earlier work"}, "[6]": {"details": "cited from earlier work"}, "[7]": {"test": "clinical", "details": "human, in vivo, po, 20 mg, T max"}, "[8]": {"details": "cited from earlier work", "remark": "listed apart in the source"}, "[9]": {"details": "healthy male adults; cited from earlier work"}, "[10]": {"details": "hepatic impairment groups vs overall healthy control group, range over groups"}, "[11]": {"details": "mild HI vs matched healthy control"}, "[12]": {"details": "mild HI vs overall healthy control cohort"}, "[13]": {"details": "moderate HI vs matched healthy control"}, "[14]": {"details": "moderate HI vs overall healthy control cohort"}, "[15]": {"details": "severe HI vs matched healthy control"}, "[16]": {"details": "severe HI vs overall healthy control cohort"}, "[17]": {"details": "healthy subjects, fasted conditions"}}, "note": "Like-named read-outs stand apart in the source and are kept apart here."}
{"smiles": "C=CC(=O)N1CC[C@H](n2nc(C#Cc3cc(OC)cc(OC)c3)c3c(N)ncnc32)C1", "note": "[futibatinib, Futibatinib]", "values": [{"measurement": "laboratory results", "setting": "[1]; all cohorts", "value": "No unexpected findings or remarkable trends"}, {"measurement": "study discontinuations due to TEAEs", "setting": "[1]; all cohorts", "value": "no study discontinuations"}, {"measurement": "total TEAEs reported (all grade 1)", "setting": "[1]; all cohorts, 38 participants", "value": "four"}, {"measurement": "participants reporting TEAEs", "setting": "[1]; moderate hepatic impairment cohort", "value": "No participants"}, {"measurement": "participants reporting TEAEs", "setting": "[1]; severe hepatic impairment cohort", "value": "No participants"}, {"measurement": "tolerability", "setting": "[1]; single oral 20 mg, all groups", "value": "well‐tolerated"}, {"measurement": "geometric mean C max greater than in corresponding matched healthy control group", "setting": "[2]; across the hepatic impairment groups", "value": "10%–43%"}, {"measurement": "geometric mean AUC greater than in corresponding matched healthy control group", "setting": "[2]; across the hepatic impairment groups, AUC0–24, AUC0–t, AUC0–inf", "value": "17%–21%"}, {"measurement": "mean percentage of AUC0–inf extrapolated", "setting": "[2]; all groups", "value": "< 2", "unit": "%"}, {"measurement": "GMRs for AUC", "setting": "[2]; [10]", "value": "85.9% to 122.5%"}, {"measurement": "GMRs for C max", "setting": "[2]; [10]", "value": "113.5% to 117.9%"}, {"measurement": "AUC0–24 GMR (90% CI)", "setting": "[2]; [11]", "value": "121.19 (74.27–197.74) %"}, {"measurement": "AUC0–inf GMR (90% CI)", "setting": "[2]; [11]", "value": "120.79 (73.89–197.47) %"}, {"measurement": "C max GMR (90% CI)", "setting": "[2]; [11]", "value": "142.53 (103.42–196.44) %"}, {"measurement": "AUC0–24 GMR (90% CI)", "setting": "[2]; [12]", "value": "85.92 (54.94–134.38) %"}, {"measurement": "AUC0–inf GMR (90% CI)", "setting": "[2]; [12]", "value": "85.66 (54.70–134.15) %"}, {"measurement": "C max GMR (90% CI)", "setting": "[2]; [12]", "value": "113.52 (82.50–156.21) %"}, {"measurement": "increase in futibatinib exposure versus healthy matched controls", "setting": "[2]; mild hepatic impairment", "value": "21%–43%"}, {"measurement": "increase in AUC0–inf compared with matched controls", "setting": "[2]; mild hepatic impairment", "value": 21, "unit": "%"}, {"measurement": "increase in C max compared with matched controls", "setting": "[2]; mild hepatic impairment", "value": 43, "unit": "%"}, {"measurement": "AUC0–24 GMR (90% CI)", "setting": "[2]; [13]", "value": "119.62 (54.08–264.61) %"}, {"measurement": "AUC0–inf GMR (90% CI)", "setting": "[2]; [13]", "value": "119.61 (53.90–265.45) %"}, {"measurement": "C max GMR (90% CI)", "setting": "[2]; [13]", "value": "114.85 (75.38–175.00) %"}, {"measurement": "AUC0–24 GMR (90% CI)", "setting": "[2]; [14]", "value": "122.20 (64.51–231.48) %"}, {"measurement": "AUC0–inf GMR (90% CI)", "setting": "[2]; [14]", "value": "122.49 (64.50–232.63) %"}, {"measurement": "C max GMR (90% CI)", "setting": "[2]; [14]", "value": "117.90 (82.04–169.44) %"}, {"measurement": "increase in futibatinib exposure versus healthy matched controls", "setting": "[2]; moderate hepatic impairment", "value": "15%–20%"}, {"measurement": "increase in AUC0–inf compared with matched controls", "setting": "[2]; moderate hepatic impairment", "value": 20, "unit": "%"}, {"measurement": "increase in C max compared with matched controls", "setting": "[2]; moderate hepatic impairment", "value": 15, "unit": "%"}, {"measurement": "AUC0–24 GMR (90% CI)", "setting": "[2]; [15]", "value": "116.91 (57.52–237.60) %"}, {"measurement": "AUC0–inf GMR (90% CI)", "setting": "[2]; [15]", "value": "118.23 (57.79–241.87) %"}, {"measurement": "C max GMR (90% CI)", "setting": "[2]; [15]", "value": "109.64 (66.62–180.44) %"}, {"measurement": "AUC0–24 GMR (90% CI)", "setting": "[2]; [16]", "value": "117.62 (67.44–205.13) %"}, {"measurement": "AUC0–inf GMR (90% CI)", "setting": "[2]; [16]", "value": "118.57 (67.46–208.38) %"}, {"measurement": "C max GMR (90% CI)", "setting": "[2]; [16]", "value": "117.78 (87.42–158.68) %"}, {"measurement": "increase in AUC0–inf compared with matched controls", "setting": "[2]; severe hepatic impairment", "value": 18, "unit": "%"}, {"measurement": "increase in C max compared with matched controls", "setting": "[2]; severe hepatic impairment", "value": 10, "unit": "%"}, {"measurement": "increase in futibatinib exposure versus healthy matched controls", "setting": "[2]; severe mild hepatic impairment (so in the source)", "value": "10%–18%"}, {"measurement": "median T max", "setting": "[3]; fed conditions", "value": 4.0, "unit": "h"}, {"measurement": "bioavailability lower under fed versus fasted conditions", "setting": "[3]; fed versus fasted", "value": 11.2, "unit": "%"}, {"measurement": "AUC0–inf", "setting": "[3]; [17]", "value": 625.7}, {"measurement": "AUC0–t", "setting": "[3]; [17]", "value": 617.8}, {"measurement": "AUC0–inf", "setting": "[4]", "value": 941}, {"measurement": "AUC0–t", "setting": "[4]", "value": 934.0}, {"measurement": "contribution of CYP450–related metabolism to the overall metabolism", "setting": "[5]", "value": "~ 50%"}, {"measurement": "impact of futibatinib on the PKs of CYP3A substrates", "setting": "[6]", "value": "no impact"}, {"measurement": "futibatinib exposure increase", "setting": "[6]; co‐administered with itraconazole", "value": "40%–50%"}, {"measurement": "futibatinib exposure decrease", "setting": "[6]; co‐administered with rifampin", "value": "50%–60%"}, {"measurement": "Tmax", "setting": "[7]", "value": 1.75, "unit": "h"}, {"measurement": "accumulation", "setting": "[8]; after repeat once daily doses", "value": "no accumulation"}, {"measurement": "mean half‐life", "setting": "[8]; patients with cancer and healthy subjects", "value": "~ 3 h"}, {"measurement": "dose proportionality of exposure", "setting": "[8]; up to 80 mg", "value": "Dose‐proportional exposure increases"}, {"measurement": "total amount of unchanged futibatinib in urine and feces", "setting": "[9]", "value": "negligible"}]}
